Assay outcomes from PubChem BioAssay.
This is a sample that favours compounds with a hit; in the whole collection about 4.7% have one here.
aSyn UTR inh – 5' untranslated region of α-synuclein, MLPCN primary screen; alpha-synuclein 5'UTR reporter, inhibitor activity; inhibition, % (tested at 7.5 µM); 0.82% of 300,000 active; in the data active = inhibition above about 60%;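 also: H4 neuroglioblastoma cells stably carrying SNCA 5'UTR luciferase fusion; 0% = DMSO wells and 100% = positive control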
VIM-2 inh – blocks Pseudomonas aeruginosa VIM-2 metallo-beta-lactamase. inhibition, % at 5.6 µM. 0.89% of 290,000 active. purified VIM-2, nitrocefin hydrolysis, epi-absorbance fluorescence;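 active = inhibition above the mean of all tested compounds plus 3 SD, cutoff set per screening run, cut at about 7.5% in these data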;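 also: red hydrolysis product quenches plate fluorescence so inhibitors raise well fluorescence; 0% = enzyme with DMSO and 100% = DMSO without enzyme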
Jurkat NFkB inh – inhibitors of the PMA/ionomycin-induced NF-kB reporter in Jurkat cells; PMA/ionomycin-induced NF-kB luciferase reporter, luminescence; inhibition, % at 4 µM; 0.53% of 330,000 active; in the data active = inhibition above about 50%
Mdm2 MdmX PPI – human Mdm2/MdmX binding inhibition. O15151+Q00987. SaOS-2 split-luciferase Mdm2/MdmX complementation, luminescence. inhibition, % at 8 µM. 3% of 330,000 active. AID 485346;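 active = inhibition of at least 50% at 8 µM in the primary screen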
697 NFkB inh – lowers PMA/ionomycin-induced NF-kB signal in 697 B cells | AID 435022 | 0.33% of 330,000 active | 697 B-cell NF-kB luciferase reporter, 16 h | inhibition, % at 4 µM; in the data active = inhibition above about 35%
IMP-1 inh-1 – blocks Pseudomonas aeruginosa IMP-1 metallo-beta-lactamase | 0.45% of 290,000 active | purified IMP-1, nitrocefin hydrolysis, epi-absorbance fluorescence | AID 1556 | inhibition, % at 5.6 µM;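 active = inhibition above the mean plus 3 SD of all compounds in the same screening run, cut at about 4.5% in these data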;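 also: 0% = IMP-1 with DMSO and 100% = DMSO wells lacking enzyme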
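Test system: recombinant IMP-1 enzyme, purified / Medium: HEPES buffer pH 7.1 with ZnSO4 and Brij 35 / Doses: single dose, 5.6 µM / Times: 25 °C, 15 min preincubation, 25 min reaction / Detection: Epi-absorbance via hydrolysed-nitrocefin quenching of white-plate fluorescence, 480/530 nm, EDTA stop / Evaluation: percent inhibition from optical density relative to buffer-blank wells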
IMP-1 inh-2 – IMP-1 inhibition, counter-screen for VIM-2 inhibitors; shares compounds with VIM-2 inh; purified IMP-1, nitrocefin hydrolysis, epi-absorbance fluorescence; inhibition, % at 5.6 µM; 1,300 tested, under 10 active; AID 1856; call rule not given here;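 also: 0% = enzyme with vehicle and 100% = vehicle without enzyme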
VIM-2 FRET inh – VIM-2 FRET inhibition, artifact counter-screen | inhibition, % at 5.6 µM | AID 1857 | shares compounds with VIM-2 inh | purified VIM-2, CCF2 FRET substrate hydrolysis | 23% of 1,300 active;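 active = inhibition above the mean of all tested compounds plus 3 SD, cut at about 19% in these data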;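 also: 0% = VIM-2 plus DMSO and 100% = no enzyme wells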
TEM-1 inh – selectivity counter-screen for VIM-2 inhibitors: E. coli TEM-1 inhibitors; AID 1866; inhibition, % at 5.6 µM; Purified TEM-1, nitrocefin hydrolysis, epi-absorbance fluorescence; 3% of 1,300 active; shares compounds with VIM-2 inh;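 active = inhibition above that campaign's mean inhibition plus 3 SD, cut at about 0.46% in these data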;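 also: 0% = TEM-1 with DMSO and 100% = TEM-1 with 100 µM potassium clavulanate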
VIM-2 inh conf – confirmation of P. aeruginosa VIM-2 metallo-beta-lactamase inhibitors; AID 2187; inhibition, % at 5.6 µM; 96% of 1,300 active; shares compounds with VIM-2 inh; purified VIM-2, nitrocefin hydrolysis, epi-absorbance;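 active = inhibition of the VIM-2 beta-lactamase enzyme above about 11% from the earlier first-round screen, limit read from the data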;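 also: 0% = VIM-2 with DMSO and 100% = buffer wells without enzyme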
* = called active by the depositor; / = no result given.

SMILES	aSyn UTR inh	VIM-2 inh	Jurkat NFkB inh	Mdm2 MdmX PPI	697 NFkB inh	IMP-1 inh-1	others
CCC(CO)Nc1ccc(-c2nn(C)c(=O)c3ccccc23)cc1[N+](=O)[O-] (stereo unspecified)	-35	25*	5	38	7	-1	IMP-1 inh-2=-4;VIM-2 FRET inh=-2;TEM-1 inh=-8;VIM-2 inh conf=45*
O=C(CN1C(=O)c2ccccc2S1(=O)=O)N1CCN(c2ccccc2F)CC1	14	-2	12	36	10	-3
COc1ccc(OC)c(Nc2cc(C)nc3nc(C)nn23)c1	-10	15*	22	3	-19	-4	IMP-1 inh-2=-3;VIM-2 FRET inh=-2;TEM-1 inh=-4;VIM-2 inh conf=30*
Nc1ccc(S(=O)(=O)Nc2nccc(/C=C/c3ccc(Cl)cc3Cl)n2)cc1	-67	-4	0	-14	10	-3
O=C(COc1ccc2c(c1)oc(=O)c1ccccc12)NCCN1CCOCC1	4	19*	3	-18	-12	2	IMP-1 inh-2=-3;VIM-2 FRET inh=1;TEM-1 inh=-6;VIM-2 inh conf=27*
Cc1ccc2nc(-c3cccc(NC(=O)c4ccc5c(c4)OCCO5)c3)oc2c1	-87	0	-15	-11	-13	-1
Cc1c(OCC(=O)N2CCC(C(N)=O)CC2)ccc2c3c(c(=O)oc12)CCCC3	-25	12*	-4	6	24	-1	IMP-1 inh-2=-3;VIM-2 FRET inh=-3;TEM-1 inh=-15;VIM-2 inh conf=19*
CCOc1ccccc1C(=O)Nc1cccc(-c2ccc3nncn3n2)c1	-23	21*	1	21	-10	0	IMP-1 inh-2=-3;VIM-2 FRET inh=1;TEM-1 inh=-8;VIM-2 inh conf=31*
Cc1ccc(CSc2ccc3nnc(-c4ccccn4)n3n2)cc1	-9	21*	16	-1	-7	-3	IMP-1 inh-2=-4;VIM-2 FRET inh=-3;TEM-1 inh=-6;VIM-2 inh conf=34*
CC1CCCC(C)N1C(=O)COC(=O)c1ccc(Br)o1 (stereo unspecified)	/	/	1	18	-1	/
COc1ccc(OC)c(C(=O)COC(=O)c2[nH]c(C)c(C(C)=O)c2C)c1	/	/	2	40	0	/
O=C(O)c1cc2ccc3ccccc3c2[nH]1	-19	14*	14	19	27	1	IMP-1 inh-2=-3;VIM-2 FRET inh=18*;TEM-1 inh=-4;VIM-2 inh conf=16*
COc1ccccc1NC(=O)COC(=O)c1cc([N+](=O)[O-])ccc1N1CCCC1	/	/	-1	-8	-1	/
COc1ccc(-c2nc3c4c(ncn3n2)-c2ccccc2CC42CCCC2)cc1	35	0	5	-5	-46	-2
Cc1ccc(-c2cc(C(=O)N/N=C/c3cccnc3)n[nH]2)o1	0	-5	1	-10	-6	0
CCS(=O)(=O)N1Cc2ccccc2CC1C(=O)N(C)CC(=O)Nc1cccc(F)c1 (stereo unspecified)	-7	/	-24	21	-35	/
CN1CCN(C(=O)CNc2ccc(C(F)(F)F)cc2[N+](=O)[O-])CC1	-10	24*	4	25	-10	0	IMP-1 inh-2=-3;VIM-2 FRET inh=-2;TEM-1 inh=-6;VIM-2 inh conf=38*
O=C(C1CCCN(S(=O)(=O)c2cc(Cl)ccc2Cl)C1)N1CCCC1 (stereo unspecified)	2	0	3	27	14	-2
CC12CCC(c3c(C(=O)O)nn(-c4ccccc4)c31)C2(C)C (stereo unspecified)	2	14*	-11	15	-10	0	IMP-1 inh-2=-3;VIM-2 FRET inh=26*;TEM-1 inh=-2;VIM-2 inh conf=18*
O=C(c1c(O)cc(O)cc1O)C1c2c(cc(O)c3c2O[C@H](c2ccc(O)cc2)[C@@H](O)C3)OC1c1ccc(O)cc1 (stereo partly specified)	/	/	5	20	26	/
CC(C)C(=O)Nc1nnc(SCC(=O)NCc2cccs2)s1	31	14*	-2	22	20	-3	IMP-1 inh-2=-3;VIM-2 FRET inh=41*;TEM-1 inh=-5;VIM-2 inh conf=26*
Cc1ccc(/C=c2\sc3nc(-c4cccnc4)nn3c2=O)cc1	-17	56*	/	/	/	-3	IMP-1 inh-2=-2;VIM-2 FRET inh=65*;TEM-1 inh=-5;VIM-2 inh conf=60*
O=C(NCCc1ccccc1)c1cc([N+](=O)[O-])ccc1N1CCOCC1	/	/	8	32	10	/
CCN(CC)CCNc1ccc(CO)c2sc3ccccc3c(=O)c12	-35	24*	-27	47	-11	-3	IMP-1 inh-2=1;VIM-2 FRET inh=-1;TEM-1 inh=-8;VIM-2 inh conf=35*
CC(NS(=O)(=O)c1ccc2c(c1)C(=O)c1cc(S(=O)(=O)NC(C)C(=O)O)ccc1-2)C(=O)O (stereo unspecified)	3	18*	-5	3	3	-2	IMP-1 inh-2=-3;VIM-2 FRET inh=21*;TEM-1 inh=-6;VIM-2 inh conf=19*
SMILES	aSyn UTR inh	VIM-2 inh	Jurkat NFkB inh	Mdm2 MdmX PPI	697 NFkB inh	IMP-1 inh-1	others
Cc1sc2c(=O)n3c(nc2c1C(=O)NCCCN1CCOCC1)CCCCC3	-12	18*	1	-7	7	-3	IMP-1 inh-2=-2;VIM-2 FRET inh=0;TEM-1 inh=-6;VIM-2 inh conf=36*
Cn1c(=O)c2c(ncn2CC(=O)OCC(=O)Nc2ccccc2)n(C)c1=O	-7	0	-14	-28	4	-2
CCCCn1c(N)c(N(CCOC)C(=O)c2ccc3c(c2)C(=O)N(c2ccccc2C)C3=O)c(=O)[nH]c1=O	3	/	5	-6	-6	/
C/C(Cl)=C/Cn1c(NCCCn2ccnc2)nc2c1c(=O)[nH]c(=O)n2C	14	22*	-8	4	-6	-3	IMP-1 inh-2=-4;VIM-2 FRET inh=-6;TEM-1 inh=-4;VIM-2 inh conf=45*
Cc1nc2ccc(NC(=O)N3CCSCC3)cc2nc1C	13	16*	-6	8	-3	-4	IMP-1 inh-2=-3;VIM-2 FRET inh=3;TEM-1 inh=-6;VIM-2 inh conf=4
CN(Cc1ccccc1)C(=O)c1ccc(S(=O)(=O)N(C)c2ccccc2)cc1	/	/	-1	-7	8	/
COc1ccc(CCNC(=O)CS(=O)(=O)c2cn(CC(=O)N(C(C)C)C(C)C)c3ccccc23)cc1OC	9	-1	15	12	4	-1
O=C(O)C(c1ccccc1)N1C(=O)c2cccc3cccc(c23)C1=O (stereo unspecified)	-16	20*	4	16	9	4	IMP-1 inh-2=3;VIM-2 FRET inh=39*;TEM-1 inh=-7;VIM-2 inh conf=27*
COC(=O)[C@@]1(Cc2ccccc2)[C@H]2C(=O)N(Cc3ccccc3)C(=O)[C@H]2[C@H]2CN=C(SCC3CC3)N21	/	/	/	40	10	/
C/C(Cl)=C\Cn1c(NCCCn2ccnc2)nc2c1c(=O)n(C)c(=O)n2C	21	31*	14	9	0	-5	IMP-1 inh-2=-4;VIM-2 FRET inh=-3;TEM-1 inh=-7;VIM-2 inh conf=49*
O=C1c2ccccc2-c2onc3c(N4CCN(CCO)CC4)cc(N4CCN(C(=O)c5ccco5)CC4)c1c23	27	14*	-13	41	16	1	IMP-1 inh-2=-2;VIM-2 FRET inh=-10;TEM-1 inh=-11;VIM-2 inh conf=18*
